MT stabilize HCS: microtubule stabilization, imaging screen | 0.83% of 200,000 active | % tubulin-high responders, % at 10 µM | HeLa tubulin immunostaining HCS, 24 h; share of cells brighter than vehicle mean+2SD | AID 2205;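 active = plate Z-score above 3 for both tubulin-high and condensed-nucleus cell shares, with cell loss under 80%, at 10 µM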;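 note: anti alpha tubulin signal scored within the nucleus-defined area of each cell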
Insulin prom up: MIN6 insulin promoter up-regulation; 0.3% of 190,000 active; MIN6 insulin promoter-GFP reporter, high-content imaging; active compounds read high; AID 1625; z-score at 5 µM;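 active = z-score above 3 at 5 µM with at least 500 cells counted in the well; inconclusive = wells under 500 cells, flagged as cytotoxic or low count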
bCat nuc transl: modulators of beta-catenin nuclear translocation; nuclear translocation activity, % at 5 µM; AID 1665; 0.3% of 190,000 active; HeLa beta-catenin nuclear translocation, immunofluorescence imaging;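 active = nuclear translocation activity above 50% at 5 µM, with a well cell count of 50 or more; inconclusive = wells under 50 cells across six images, flagged as toxic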;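 note: per-cell ratio of nuclear to cytoplasmic median beta-catenin stain intensity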
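Assay system: human HeLa cells, native beta-catenin; doses: 5 µM primary, 0.02–20 µM confirmation; incubation: compound treatment 24 h, 37°C, 5% CO2; technique: fluorescence imaging of beta-catenin antibody stain plus DAPI; measure: % activation, nuclear-to-cytoplasmic median beta-catenin signal ratio per cell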
Autophagy HCS: modulators of autophagy; 0.98% of 190,000 active; MEF GFP-LC3 puncta imaging; test concentration mostly 10 µM; calls only at 10 µM (by protocol);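 active = percentage of spot-positive cells more than 3 SD above its plate mean, without a fluorescence outlier flag or 80% toxicity; inconclusive = no clear call, values can overlap the other calls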
HSV replic up: increases HSV replication in cells. maximum fold increase. 0.005% of 220,000 active. HSV replication augmentation in cells, fold increase. AID 1956; in the data active = maximum fold increase above about 1.5; inconclusive = no clear call, values can overlap the other calls; tested in PC3 cells
Furin inhibitor: human furin inhibition; purified furin, fluorogenic substrate cleavage; inhibition, % at 20 µM or 30 µM; 0.061% of 220,000 active; in the data active = inhibition above about 25%
Target sequence (P09958 108-714 limits assumed): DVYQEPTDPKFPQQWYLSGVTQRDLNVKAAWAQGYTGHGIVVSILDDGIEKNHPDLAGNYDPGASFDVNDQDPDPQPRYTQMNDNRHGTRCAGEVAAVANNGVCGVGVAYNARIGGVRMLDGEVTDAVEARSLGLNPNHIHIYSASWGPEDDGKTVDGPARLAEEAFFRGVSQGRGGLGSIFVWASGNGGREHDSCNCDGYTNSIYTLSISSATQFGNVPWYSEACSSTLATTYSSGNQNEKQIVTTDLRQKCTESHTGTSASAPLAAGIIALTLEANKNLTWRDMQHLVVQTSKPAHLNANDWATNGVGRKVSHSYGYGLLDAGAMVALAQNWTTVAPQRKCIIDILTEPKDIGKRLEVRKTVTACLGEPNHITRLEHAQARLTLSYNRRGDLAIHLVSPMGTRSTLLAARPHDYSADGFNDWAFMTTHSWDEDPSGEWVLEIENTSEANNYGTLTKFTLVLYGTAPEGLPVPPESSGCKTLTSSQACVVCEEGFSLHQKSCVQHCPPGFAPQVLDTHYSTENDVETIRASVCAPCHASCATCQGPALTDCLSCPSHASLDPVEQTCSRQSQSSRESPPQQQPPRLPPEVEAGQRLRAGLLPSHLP
Numbers stand for hits; i = inactive; ? = inconclusive; nt = no result given; + = active, no number. Only some compounds are listed: those with a hit (about 1.9% of all), similar ones and a draw of the others.

SMILES	MT stabilize HCS	Insulin prom up	bCat nuc transl	Autophagy HCS	HSV replic up	Furin inhibitor
Cc1[nH]c2ccccc2c1C(=O)CCl	i	i	i	+	i	i
C(=C\c1ccccc1)/CSc1nnc(-c2ccncc2)n1Cc1ccco1	i	i	i	i	i	i
CC(=O)C1=C(C)NC(SCC(=O)c2ccc(F)cc2)=C(C#N)C1c1ccco1 (centres undefined)	i	i	i	i	i	i
Nc1c(C(=O)NC2CCCC2)sc2nc(-c3cccs3)ccc12	i	3.9	nt	i	i	i
CCCCOc1ccccc1NC(=O)c1ccco1	i	i	i	i	i	i
CC(=O)Cc1nsc(NC(=O)c2ccc(-c3cccc(Cl)c3)o2)n1	13.7	i	i	i	i	i
CN1C[C@@H]2C(c3ccc(C(F)(F)F)cc3)C3(c4ccc(C#N)cc4)CC2(C3)[C@H]1c1ccccc1 (some centres undefined)	nt	nt	i	nt	i	i
CC(C)NC(=O)c1onc(CSc2cccc3ccccc23)c1C(=O)O	i	i	i	i	i	i
Cn1cc(Br)c(C(=O)NC(=S)Nc2ccc(S(N)(=O)=O)cc2)n1	i	i	i	+	i	i
COc1ccc(CCn2c(C3CCCCC3)nc3c(c(=O)c4ccccc4n3C)c2=O)cc1	nt	i	51	nt	i	i
Cn1cc(/C=C(\C#N)C(=O)Nc2cccc([N+](=O)[O-])c2)c2ccccc21	i	nt	i	+	i	i
Fc1ccc(N2CN(Cc3cccnc3)CNC2=S)cc1	nt	nt	i	nt	i	i
C=CCN(C(=O)C1=NN(C2CCS(=O)(=O)C2)C(=O)CC1)c1nc(-c2ccc([N+](=O)[O-])cc2)cs1 (centres undefined)	i	i	i	+	i	i
COC(=O)c1c(C)oc2ccc(N(C(=O)c3ccncc3)S(=O)(=O)c3ccc(C)cc3)cc12	i	?	162.2	i	i	i
CCn1c2ccccc2c2cc(/C=N/n3cnnc3)ccc21	i	i	i	+	i	i
CCCCNc1ncnc2c1cnn2-c1ccccc1	31.9	nt	77.1	i	i	i
O=C(NCc1ccc(F)cc1)C(=O)Nc1nc(C23CC4CC(CC(C4)C2)C3)cs1	i	i	i	i	i	i
O=C(N/N=C/c1c[nH]c2ccccc12)c1cc(-c2ccc(-c3ccccc3)cc2)n[nH]1	i	i	i	i	i	i
COCCCNC(=O)C(=O)NCCCOC(C)C	i	i	i	i	i	i
CCn1cnc2scc(-c3ccccc3)c2c1=O	i	i	nt	i	i	i
COc1cc2[nH]c3c(N4CCN(c5ccccn5)CC4)ncnc3c2cc1OC	i	i	i	+	nt	i
Cc1ccc(/C=N/NC(=O)CN2CCN(Cc3ccccc3)CC2)o1	nt	i	i	nt	i	i
CN1CCN(c2ccc([N+](=O)[O-])cc2C(=O)c2ccccc2)CC1	i	i	i	i	i	i
CCc1nnc(NC(=O)CSc2nc(C)c3c(c2C#N)CCCC3)s1	26	i	i	i	i	i
COc1ccccc1NC(=O)N1CCC(c2nc3cc(C)c(C)cc3[nH]2)CC1	18	nt	i	+	i	i
SMILES	MT stabilize HCS	Insulin prom up	bCat nuc transl	Autophagy HCS	HSV replic up	Furin inhibitor
CCOC(=O)N1CCC(NC(=O)c2cc3c(-c4cccc(OC)c4)nn(C)c3s2)CC1	7.7	i	i	i	i	i
O=C(c1ccc2c3c(cccc13)CC2)C1CCCN(Cc2ccccn2)C1 (centres undefined)	i	i	i	i	i	i
Cc1cc(N2CCN(C)CC2)nc2ccc(NC(=S)NCCCN3CCc4ccccc4C3)cc12	i	i	i	i	i	i
CCN(CC)C(=O)c1sc2nc(-c3cccs3)cc(-c3ccc(Cl)cc3)c2c1N	i	i	i	+	i	i
Cc1ccnc(NC(=S)NC(=O)/C=C/c2ccco2)c1	21	i	i	i	i	i
COC(=O)c1sc2ccccc2c1-n1cccc1C(=O)C(=O)Nc1ccc(F)cc1	i	5.4	i	i	i	i
O=Cc1cc2ccccc2nc1SCc1ccc(Cl)c(Cl)c1	18	?	i	i	i	i
O=C(c1cc(Cl)cc(Cl)c1)N1CCN(c2cc(C(F)(F)F)nc3ccccc23)CC1	nt	i	i	nt	i	i
Nc1nonc1-c1nc2ccccc2n1CC(=O)Nc1ccccc1	nt	i	i	nt	i	i
CNc1c(N)c(=O)oc2ccccc12	i	i	i	i	i	i
COc1ccc2c(C=O)cn(C)c2c1	i	i	i	+	i	i
COc1ccc(C(=O)N/C=C/n2cnc3cc(C(F)(F)F)ccc32)cc1	nt	i	i	nt	i	i
COc1ccc(C2N(Cc3ccccc3)CCN2Cc2ccccc2)cc1[N+](=O)[O-]	i	i	i	+	i	i
Cc1ccccc1NC(=O)N1c2ccccc2CC1C (centres undefined)	i	nt	i	i	i	i
CN(C)S(=O)(=O)N(CC(=O)N1CCN(c2ccccc2)CC1)c1ccccc1	i	i	i	i	i	i
CCOC(=O)C1CCN(CC(=O)Nc2cc(S(=O)(=O)N3CCOCC3)ccc2C)CC1	i	i	i	i	i	i
CCn1nc(C)c(CNC(=O)CC2C(=O)NCCN2CC(C)C)c1C (centres undefined)	i	i	i	i	i	i
CC1(C)CC(=O)C2=C(C1)OC(N)=C(C#N)C2c1ccccc1 (centres undefined)	i	i	i	i	i	i
CCc1nnc(NC(=O)CSc2nnc(Cc3ccccc3)n2-c2ccccc2)s1	i	i	i	i	i	i
COc1ccccc1C(=O)N=Nc1c(O)[nH]c2ccc([N+](=O)[O-])cc12	i	i	i	+	i	i
C/C(=N\NC(N)=S)C1C2C3CC4C5CC(C42)C1C53 (centres undefined)	7.4	i	i	i	i	i
Cc1cc(C)c(COc2ccc(/C=N/n3c(C)n[nH]c3=S)cc2)c(C)c1	i	i	i	i	i	i
CC1OC(O[C@H]2CC[C@]3(C)C4C=C[C@]56OC[C@@]7(CC[C@@H](C)[C@H](C)C75)[C@H](O)C[C@@]6(C)[C@]4(C)CC[C@H]3C2(C)C)C(OC2OC(CO)C(O)C(O)C2OC2OCC(O)C(O)C2O)C(O)C1O (some centres undefined)	nt	nt	i	nt	nt	i
COc1ccc(C2CC(c3ccc4ccccc4c3)=NN2C(=O)CNC2CCCCC2)cc1 (centres undefined)	i	i	i	+	i	i
Cn1c(-c2ccccc2)c(/C=N/NC(=O)c2ccc(O)cc2)c2ccccc21	nt	i	i	nt	i	i
CCCCNc1ncnc2c1cnn2-c1ccc(Cl)cc1	17.6	i	i	i	i	i
CC(C)C(=O)NC(=S)Nc1ccc(S(=O)(=O)N(C)Cc2ccccc2)cc1	42	i	i	i	i	i
C=CCc1c(C)nc(SC(C)C)[nH]c1=O	i	i	nt	i	i	i
O=c1[nH]c(-c2ccccc2F)nc2c1sc(=S)n2Cc1ccccc1	i	i	i	+	i	i
Cc1[nH]c2ccccc2c1Cc1nnc(SCC(N)=O)o1	i	4.82	i	i	i	i

Screening data deposited in PubChem by several laboratories.
